Results published in ChEMBL document CHEMBL1133678, “Synthesis of new indeno[1,2-c]isoquinolines: cytotoxic non-camptothecin topoisomerase I inhibitors” (2000).

Experiments:
Format in all cases: functional
[1] = tested on: MDA-MB-435; assay: Antiproliferative activity was determined for 50% growth inhibition against human breast MDA-MB-435 cell line
Method in brief: (§1)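 Human cancer cell lines from the roughly 55-line panel. GI50 is the concentration giving 50% growth inhibition. The test range was 10^-4 to 10^-8 M. Values outside the range were set to the minimum (10^-8 M) or the maximum (10^-4 M).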

[2] = tested on: SN12C; assay: Antiproliferative activity was determined for 50% growth inhibition against human renal SN12C cell line; method in brief: as §1
[3] = tested on: DU-145; assay: Antiproliferative activity was determined for 50% growth inhibition against human Prostate DU-145 cell line; method in brief: as §1
[4] = tested on: HOP-62; assay: Antiproliferative activity was determined for 50% growth inhibition against human lung HOP-62 cell line; method in brief: as §1
[5] = tested on: UACC-62; assay: Antiproliferative activity was determined for 50% growth inhibition against human melanoma UACC-62 cell line; method in brief: as §1
[6] = tested on: Panel (Carcinoma cell lines); assay: Mean graph midpoint for growth inhibition of all human cancer cell lines; design: unit: µM
Method in brief: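 Mean graph midpoint across all cell lines successfully tested in the roughly 55-line human cancer panel. Each line's GI50 is the 50% growth-inhibition concentration, tested over 10^-4 to 10^-8 M. Out-of-range values were set to 10^-8 M or 10^-4 M before averaging.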

[7] = tested on: OVCAR-3; assay: Antiproliferative activity was determined for 50% growth inhibition against human ovarian OVCAR-3 cell line; method in brief: as §1
[8] = tested on: HCT-116; assay: Antiproliferative activity was determined for 50% growth inhibition against human colon HCT116 cell line; method in brief: as §1
[9] = tested on: SF-539; assay: Antiproliferative activity was determined for 50% growth inhibition against human CNS SF-539 cell line; method in brief: as §1

SMILES	GI50 ([1]; Homo sapiens, MDA-MB-435)	GI50 ([2]; Homo sapiens, SN12C)	GI50 ([3]; Homo sapiens, DU-145)	GI50 ([4]; Homo sapiens, HOP-62)	GI50 ([5]; Homo sapiens, UACC-62)	MGM [6]	GI50 ([7]; Homo sapiens, OVCAR-3)	GI50 ([8]; Homo sapiens, HCT-116)	GI50 ([9]; Homo sapiens, SF-539)	GI50 [1]	GI50 [7]	GI50 [9]	GI50 [2]	GI50 [3]	GI50 [4]	GI50 [5]	GI50 [8]
COc1cc2c3c(n(CCCBr)c(=O)c2cc1OC)-c1cc2c(cc1C3=O)OCO2	16.6 µM	5.83 µM	3.2 µM	6.22 µM	5.02 µM	13.7	62.1 µM	12 µM	4.33 µM								
COc1cc2c3c(n(CCCCl)c(=O)c2cc1OC)-c1cc2c(cc1C3=O)OCO2	80.5 µM	24 µM	16.8 µM	40.4 µM	68.6 µM	47.9	> 100 µM	72.6 µM	40.7 µM								
COc1cc2c3c(n(CCCN)c(=O)c2cc1OC)-c1ccc2ccccc2c1C3=O.Cl	2.14 µM	6.54 µM	1.64 µM	1.89 µM	17.5 µM	3.72	3.73 µM	1.73 µM	1.53 µM								
COc1cc2c3c(n(CCCNCCO)c(=O)c2cc1OC)-c1cc2c(cc1C3=O)OCO2 [LMP-744]			0.02 µM			0.21				0.68 µM	1.5 µM	0.09 µM					
O=C1c2cc3c(cc2-c2c1c1ccccc1c(=O)n2CCCCl)OCO3	> 100 µM	> 100 µM	12.7 µM	13.1 µM	53.8 µM	35.1	66.3 µM	74 µM	> 100 µM								
O=C1c2ccccc2-c2c1c1ccccc1c(=O)n2CCCO	39.7 µM	6.49 µM	9.56 µM	4.89 µM	16.2 µM	10.3	28.8 µM	3.64 µM	52.5 µM								
O=C1c2ccccc2-c2c1c1ccccc1c(=O)n2O	29.1 µM	35.7 µM	40.2 µM	56.6 µM	21.5 µM	29.5	30.2 µM	24.3 µM	15.3 µM								
COc1cc2c(cc1OC)-c1c(c3cc(OC)c(OC)cc3c(=O)n1CCCNCCO)C2=O	1.25 µM				0.38 µM	0.51		0.31 µM			11.2 µM	0.01 µM	0.05 µM	0.02 µM	0.05 µM		
COc1cc2c(cc1OC)-c1c(c3cc(OC)c(OC)cc3c(=O)n1CCCBr)C2=O	11.7 µM	3.15 µM	1.92 µM	1.87 µM	1.91 µM	6.91	60.1 µM	3.53 µM	2.58 µM								
COc1cc2c3c(n(CCCN=[N+]=[N-])c(=O)c2cc1OC)-c1cc2c(cc1C3=O)OCO2	> 100 µM	4.53 µM	3.19 µM	3.58 µM		11.8	76.2 µM	7.4 µM	3 µM								
COc1cc2c(cc1OC)-c1c(c3cc(OC)c(OC)cc3c(=O)n1CCCNCCCO)C2=O.Cl						1.14				2.42 µM	3.8 µM	0.42 µM	0.23 µM	0.23 µM	0.32 µM	1.87 µM	0.71 µM
COc1cc2c3c(n(C)c(=O)c2cc1OC)-c1cc2c(cc1C3)OCO2	> 100 µM	43.6 µM	42.5 µM	11.8 µM	50 µM	43.7	> 100 µM	42.9 µM	61.2 µM								
COc1cc2c3c(n(CCCNCCO)c(=O)c2cc1OC)-c1ccc2ccccc2c1C3=O	0.42 µM	0.15 µM	0.28 µM	0.17 µM	0.16 µM	0.19	0.27 µM	0.18 µM	0.22 µM								
COc1cc2c(cc1OC)-c1c(c3ccccc3c(=O)n1CCCN)C2=O.Cl	1.05 µM	0.43 µM	0.89 µM	0.19 µM	1.27 µM	0.62	0.85 µM	0.35 µM	2.93 µM								
O=C1c2ccccc2-c2c1c1ccccc1c(=O)n2CCCBr	21.5 µM	7 µM	13 µM	4.59 µM	10.1 µM	13.3	23.5 µM	4.47 µM	4.61 µM								
CCCCn1c2c(c3cc(OC)c(OC)cc3c1=O)Cc1cc3c(cc1-2)OCO3	92.4 µM	21.7 µM	5.37 µM	12 µM	6.51 µM	21.3	91.9 µM	13.2 µM	3.4 µM								
COc1cc2c3c(n(C)c(=O)c2cc1OC)-c1cc2c(cc1C3=O)OCO2	96 µM	68 µM	37 µM	1.3 µM	4.2 µM	20		35 µM	41 µM								
CC[C@@]1(O)C(=O)OCc2c1cc1n(c2=O)Cc2cc3ccccc3nc2-1 [CAMPTOTHECIN]	0.04 µM	0.02 µM	0.01 µM	0.01 µM	0.01 µM			0.03 µM	0.01 µM								
